{"source": "ChEMBL document CHEMBL4808178", "about": "(J Med Chem, 2021)", "key": {"[1]": {"system": "HCT-116", "assay": "Antitumor activity against human HCT116 cells xenografted in BALB/c athymic nude mouse assessed as tumor growth inhibition at 60 mg/kg, po administered twice daily for 4 weeks and measured every 3 days", "type": "functional", "conditions": "HCT-116, po, 672 h, read-out: TGI", "summary_of_the_method": "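Male BALB/c athymic nude mice, 5 weeks old, 16−18 g, given 0.2 mL of 5 × 10⁷ cells/mL HCT-116 in right armpit. At about 100 mm³, randomized to groups of five; intragastric dosing twice daily for 4 weeks. Tumor volume and body weight every 3 days; tumors weighed after sacrifice; organs HE-stained.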"}, "[2]": {"system": "HCT-116", "assay": "Induction of apoptosis in human HCT116 cells assessed as upregulation of cleaved PARP level at 20 uM incubated for 24 hrs by Western blot analysis", "type": "functional, cell-based", "summary_of_the_method": "(§1)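 HCT-116 cells at 2 × 10⁵ cells/mL in DMEM/10% FBS, grown 12 h at 37 °C, then treated 24 h (vehicle DMSO). Lysates quantified by BCA, run on 10% SDS-PAGE, PVDF transfer, blocked in 5% milk/TBST, primary antibodies 4 °C overnight, HRP secondary 2 h, chemiluminescent detection; normalized to β-actin, n = 3.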"}, "[3]": {"system": "HCT-116", "assay": "Induction of apoptosis in human HCT116 cells assessed as viable cells at 5 uM after 24 hrs by annexin V-FITC/propidium iodide staining based flow cytometry (reference value: 88.3%)", "type": "functional", "conditions": "read-out: Activity"}, "[4]": {"system": "HCT-116", "assay": "Induction of apoptosis in human HCT116 cells assessed as reduction in Bcl2 protein expression at 20 uM incubated for 24 hrs by Western blot analysis", "type": "functional, cell-based", "summary_of_the_method": "as §1"}, "[5]": {"system": "MCF7", "assay": "Cytotoxicity against human MCF7 cells assessed as reduction in cell viability incubated for 72 hrs by MTT assay", "type": "functional, cell-based", "conditions": "MCF7, 72 h", "summary_of_the_method": "(§2)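 About 5 × 10³ cells/well, seeded overnight at 37 °C, 5% CO₂, in DMEM or RPMI-1640 with 10% FBS and antibiotics. DMSO-dissolved compounds diluted in medium, exposure 72 h.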"}, "[6]": {"assay": "Toxicity in BALB/c mouse xenografted with human HCT116 cells assessed as effect on liver tissue at 60 to 90 mg/kg, po administered twice daily for 4 weeks and measured every 3 days by HE staining based assay", "type": "organism-based, HCT-116", "conditions": "in vivo, 672 h, dose 60-90 mg/kg", "summary_of_the_method": "(§3)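 Male 5-week BALB/c nude mice (16−18 g), 0.2 mL of 5 × 10⁷ cells/mL HCT-116 injected into right armpit; at ~100 mm³ randomized, 5/group; intragastric 60 or 90 mg/kg twice daily for 4 weeks; tumor volume and body weight every 3 days; after sacrifice heart, liver, spleen, lung, kidney HE-stained.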"}, "[7]": {"molecular_target": "T1, Aldehyde dehydrogenase 1A1 (Homo sapiens) (UniProt P00352)", "T1 sequence (whole entry)": "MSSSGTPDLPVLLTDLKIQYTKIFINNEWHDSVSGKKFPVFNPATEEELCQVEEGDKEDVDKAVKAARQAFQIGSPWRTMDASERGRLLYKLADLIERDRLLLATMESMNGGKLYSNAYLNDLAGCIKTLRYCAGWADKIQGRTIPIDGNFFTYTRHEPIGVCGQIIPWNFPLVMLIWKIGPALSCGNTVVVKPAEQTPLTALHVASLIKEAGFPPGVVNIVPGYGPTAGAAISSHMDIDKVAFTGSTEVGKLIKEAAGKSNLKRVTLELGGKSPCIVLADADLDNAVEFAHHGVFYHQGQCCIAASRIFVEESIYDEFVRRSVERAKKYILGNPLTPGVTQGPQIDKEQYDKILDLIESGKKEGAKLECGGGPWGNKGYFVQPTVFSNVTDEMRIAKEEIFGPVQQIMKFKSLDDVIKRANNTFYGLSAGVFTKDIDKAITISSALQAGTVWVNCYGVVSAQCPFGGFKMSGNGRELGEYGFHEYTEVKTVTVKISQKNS", "assay": "Inhibition of ALDH1A1 in human HCT116 cells at 5 uM after 24 hrs by aldefluor staining based fluorescence analysis", "type": "cell-based", "conditions": "HCT-116", "summary_of_the_method": "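HCT-116 cells, 2 × 10⁵/well, grown overnight at 37 °C, 5% CO₂, then treated 24 h (vehicle DMSO). Aldefluor staining read in FITC channel by FACS for proportion of ALDH⁺ cells; DEAB-pretreated cells set baseline fluorescence.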"}, "[8]": {"system": "HCT-116", "assay": "Inhibition of cell stemness in human HCT116 cells assessed as morphological alterations at 5 uM after 10 days by microscopic analysis", "type": "functional, cell-based", "conditions": "time 10.0 day", "summary_of_the_method": "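Sorted ALDH⁺ HCT-116 cells, 800/well, in serum-free DMEM with B27 (1:50), EGF 20 ng/mL, β-FGF 10 ng/mL; co-incubated with compound (5 μM) or DMSO vehicle for 10 days; sphere number, diameter and morphology scored from microscopy images; mean ± SD, n = 3.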"}, "[9]": {"molecular_target": "Epidermal growth factor receptor (Homo sapiens) (UniProt P00533)", "sequence (P00533 whole entry)": "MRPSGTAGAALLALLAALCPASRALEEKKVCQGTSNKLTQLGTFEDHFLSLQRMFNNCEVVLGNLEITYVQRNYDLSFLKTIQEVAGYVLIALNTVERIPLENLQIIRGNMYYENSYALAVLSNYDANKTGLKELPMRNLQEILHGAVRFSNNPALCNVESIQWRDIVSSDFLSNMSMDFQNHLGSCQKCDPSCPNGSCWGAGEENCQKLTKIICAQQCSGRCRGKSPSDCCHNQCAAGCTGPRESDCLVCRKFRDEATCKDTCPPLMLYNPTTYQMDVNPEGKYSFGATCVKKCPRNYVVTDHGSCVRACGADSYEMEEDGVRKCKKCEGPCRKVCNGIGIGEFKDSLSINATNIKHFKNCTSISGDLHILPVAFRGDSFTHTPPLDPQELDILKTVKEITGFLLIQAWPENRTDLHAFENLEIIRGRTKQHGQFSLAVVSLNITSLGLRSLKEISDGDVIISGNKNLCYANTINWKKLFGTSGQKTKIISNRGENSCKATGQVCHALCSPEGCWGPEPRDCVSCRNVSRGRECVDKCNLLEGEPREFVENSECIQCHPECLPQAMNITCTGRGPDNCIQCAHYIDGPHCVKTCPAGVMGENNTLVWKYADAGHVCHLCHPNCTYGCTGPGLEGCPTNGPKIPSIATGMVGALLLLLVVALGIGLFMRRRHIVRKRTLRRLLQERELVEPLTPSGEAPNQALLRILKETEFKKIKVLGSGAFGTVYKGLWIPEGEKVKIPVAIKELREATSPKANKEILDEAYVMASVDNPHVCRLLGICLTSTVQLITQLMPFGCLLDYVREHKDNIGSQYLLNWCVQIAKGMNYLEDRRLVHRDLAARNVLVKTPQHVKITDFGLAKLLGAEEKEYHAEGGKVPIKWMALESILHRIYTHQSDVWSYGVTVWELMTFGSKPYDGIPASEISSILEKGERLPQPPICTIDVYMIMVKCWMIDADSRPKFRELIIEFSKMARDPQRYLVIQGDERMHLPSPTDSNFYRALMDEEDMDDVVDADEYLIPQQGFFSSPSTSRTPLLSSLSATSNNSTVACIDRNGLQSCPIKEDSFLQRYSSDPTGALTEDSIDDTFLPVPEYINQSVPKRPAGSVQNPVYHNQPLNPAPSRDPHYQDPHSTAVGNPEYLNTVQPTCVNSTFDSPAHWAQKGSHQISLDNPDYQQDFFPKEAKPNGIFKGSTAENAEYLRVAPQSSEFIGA", "assay": "Inhibition of EGFR (unknown origin) assessed as residual activity at 1 uM relative to control", "summary_of_the_method": "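Single-concentration screen at 1 μmol/L against a panel of 208 kinases, run as a commercial service; activity expressed relative to control.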"}, "[10]": {"system": "L02", "assay": "Cytotoxicity against human L02 cells assessed as reduction in cell viability incubated for 72 hrs by MTT assay", "type": "cell-based", "conditions": "L02, 72 h", "summary_of_the_method": "as §2"}, "[11]": {"system": "HCT-116", "assay": "Induction of apoptosis in human HCT116 cells assessed as upregulation of cleaved caspase 3 level at 20 uM incubated for 24 hrs by Western blot analysis", "type": "functional, cell-based", "summary_of_the_method": "as §1"}, "[12]": {"system": "HCT-116", "assay": "Induction of apoptosis in human HCT116 cells assessed as viable cells at 10 uM after 24 hrs by annexin V-FITC/propidium iodide staining based flow cytometry (reference value: 88.3%)", "type": "functional", "conditions": "read-out: Activity"}, "[13]": {"system": "HCT-116", "assay": "Effect on Wnt/beta-Catenin signaling in human HCT116 cells assessed as reduction in c-Myc mRNA level at 20 uM after 24 hrs by RT-qPCR analysis", "type": "functional, cell-based", "summary_of_the_method": "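HCT-116 cells treated 24 h; total RNA by TRIZOL, one-step RT-qPCR: 55 °C 10 min, 95 °C 1 min, then 39 cycles of 95 °C 10 s and 60 °C 30 s, with melting-curve and no-template controls. β-Actin as internal standard; relative expression by 2^−ΔΔCt, mean ± SD (n = 3).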"}, "[14]": {"system": "HCT-116", "assay": "Induction of apoptosis in human HCT116 cells assessed as viable cells at 20 uM after 24 hrs by annexin V-FITC/propidium iodide staining based flow cytometry (reference value: 88.3%)", "type": "functional", "conditions": "read-out: Activity"}, "[15]": {"assay": "Toxicity in BALB/c mouse xenografted with human HCT116 cells assessed as effect on kidney tissue at 60 to 90 mg/kg, po administered twice daily for 4 weeks and measured every 3 days by HE staining based assay", "type": "organism-based, HCT-116", "conditions": "in vivo, 672 h, dose 60-90 mg/kg", "summary_of_the_method": "as §3"}, "[16]": {"system": "HCT-116", "assay": "Inhibition of cell stemness in human HCT116 cells assessed as inhibition of CD44+/CD133+ expression at 20 uM after 24 hrs by flow cytometry analysis", "type": "functional", "summary_of_the_method": "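ALDH⁺ HCT-116 subpopulation sorted by flow cytometry; 2 × 10⁵ cells/well seeded overnight at 37 °C, 5% CO₂; treated 20 μM for 24 h (vehicle DMSO); stained with PE anti-CD133 and FITC anti-CD44 30 min; CD44⁺/CD133⁺ read by flow cytometry.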"}}, "note": "The source made the active and inactive calls. The rule behind the calls is not given here.", "data": [{"smiles": "O=C(NCCO)c1ccc2c(c1)nc(Nc1cccc(Cl)c1)c1ccncc12", "values": [{"measurement": "inhibition in vivo at 60 mg/kg", "setting": "[1]", "value": 59, "unit": "%"}, {"measurement": "Activity", "setting": "[2]", "value": "Active"}, {"measurement": "viability at 5 µM", "setting": "[3]", "value": 60.7, "unit": "%"}, {"measurement": "Activity", "setting": "[4]", "value": "Active"}, {"measurement": "IC50", "setting": "[5]", "value": 7.5, "unit": "µM"}, {"measurement": "Activity", "setting": "[6]", "value": "Non-Toxic"}, {"measurement": "inhibition", "setting": "[7]", "value": 77, "unit": "%"}, {"measurement": "inhibition", "setting": "[8]", "value": "Active"}, {"measurement": "Activity", "setting": "[9]", "value": 34.1, "unit": "%"}, {"measurement": "IC50", "setting": "[10]", "value": 96.7, "unit": "µM"}, {"measurement": "Activity", "setting": "[11]", "value": "Active"}, {"measurement": "viability at 10 µM", "setting": "[12]", "value": 56.4, "unit": "%"}, {"measurement": "Activity", "setting": "[13]", "value": "Active"}, {"measurement": "viability at 20 µM", "setting": "[14]", "value": 36, "unit": "%"}, {"measurement": "Activity", "setting": "[15]", "value": "Non-Toxic"}, {"measurement": "inhibition at 20 µM", "setting": "[16]", "value": 84, "unit": "%"}]}]}
